Consider ten compounds from ChEMBL document CHEMBL3124769, “Synthesis and antitumor activities of novel dipeptide derivatives derived from dehydroabietic acid” (Bioorg Med Chem Lett, 2014).

Activity calls are given as the source filed them. The rule behind the calls is not given here.

The test system of test [1] is SK-OV-3. In words: Cytotoxicity against human SKOV3 cells after 48 hrs by MTT assay. In kind it is functional, cell-based. As to conditions: SK-OV-3, 48 h. The essentials: (§1)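 Cells from the six lines were plated and left to adhere for 24 h. They were then exposed to compounds at 100 to 0.01 µM for 48 h. After that the medium was replaced with complete medium and viability was read by MTT. IC50 came from the concentration series, and each experiment was done three times.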
(Tetrazolium dyes change colour on reduction, which living cells bring about.)

The nature of test [2]: Cytotoxicity against human Bel7404 cells after 48 hrs by MTT assay. In kind it is functional, cell-based. As to conditions: BEL-7404, 48 h. The essentials:
as §1

For test [3], the system named is HCT-116. In words: Cytotoxicity against human HCT116 cells after 48 hrs by MTT assay. As to conditions: HCT-116, 48 h. In kind it is functional, cell-based. An outline of the steps: as §1
The subject of test [4] is HepG2. In words: Cytotoxicity against human HepG2 cells after 48 hrs by MTT assay. Type of test: functional, cell-based. The following applies: HepG2, 48 h. The essentials:
as §1

Test [5] has as its system NCI-H460. Description: Cytotoxicity against human NCI-H460 cells after 48 hrs by MTT assay. In kind it is functional, cell-based. The following applies: NCI-H460, 48 h. An outline of the steps:
as §1

For test [6], the system named is HeLa. Description: Cytotoxicity against human HeLa cells after 48 hrs by MTT assay. Type of test: functional, cell-based. The essentials:
as §1

The subject of test [7] is HeLa. Description: Induction of apoptosis in human HeLa cells assessed as apoptotic morphology at 10 uM after 12 to 24 hrs by Hoechst 33258 staining. Type of test: functional, cell-based. An outline of the steps: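 HeLa cells on coverslips were treated at 10 µM for 12 and 24 h, with an untreated 24 h control. They were fixed in 4% paraformaldehyde for 10 min, washed in PBS, stained with Hoechst 33258 for 5 min and washed again. Nuclei were viewed under fluorescence at 350 nm excitation and 460 nm emission.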

Test [8] has as its system HeLa. In words: Induction of apoptosis in human HeLa cells assessed as DNA fragmentation at 5 to 15 uM after 24 hrs by agarose gel electrophoresis analysis. Type of test: functional, cell-based. An outline of the steps:
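HeLa cells were exposed for 24 h at 5, 10 or 15 µM alongside untreated cells. Total cellular DNA was extracted and run on agarose gel electrophoresis to look for a nucleosome-sized ladder (~180–200 bp fragments).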

Test [9] concerns HeLa. In words: Induction of apoptosis in human HeLa cells assessed as early apoptotic cells at 5 uM after 12 hrs using annexin V/propidium iodide staining by flow cytometry (reference value: 3.8%). Type of test: functional. The essentials: (§2)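 HeLa cells were treated at 5 or 10 µM for 12 h, with untreated cells run alongside for 12 h. Cells were washed in cold PBS and resuspended in binding buffer. They were stained with Annexin V-FITC, then PI, for 20 min in the dark and run on a flow cytometer. Quadrants: Q2 necrotic/late apoptotic, Q3 normal, Q4 early apoptotic. Apoptosis ratio = early + late.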
A general note: Flow cytometry measures light scatter and fluorescence of single cells or particles in a stream.

For test [10], the system named is HeLa. In words: Induction of apoptosis in human HeLa cells assessed as apoptotic ratio at 5 uM after 12 hrs using annexin V/propidium iodide staining by flow cytometry (reference value: 2.3%). In kind it is functional. The essentials: as §2
Test [11] concerns HeLa. In words: Induction of apoptosis in human HeLa cells assessed as DNA fragmentation at 10 uM after 12 to 24 hrs by TUNEL assay. In kind it is functional, cell-based. An outline of the steps: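 After 12 and 24 h at 10 µM, HeLa cells (untreated 24 h control) were fixed in 4% paraformaldehyde and permeabilized with 0.1% Triton X-100. Fragmented DNA 3′-ends were labeled with FITC-dUTP using a TUNEL kit. Cells were imaged by fluorescence microscopy at 488 nm excitation and 530 nm emission.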

In test [12] the test system is HeLa. In words: Induction of apoptosis in human HeLa cells assessed as apoptotic ratio at 10 uM after 12 hrs using annexin V/propidium iodide staining by flow cytometry (reference value: 2.3%). In kind it is functional. The essentials:
as §2

Test [13] has as its system HeLa. In words: Induction of apoptosis in human HeLa cells assessed as necrotic cells at 5 uM after 12 hrs using annexin V/propidium iodide staining by flow cytometry (reference value: 2.1%). In kind it is functional. An outline of the steps:
as §2

Test [14] relates to HeLa. Description: Induction of apoptosis in human HeLa cells assessed as change in mitochondrial membrane potential at 10 uM after 12 to 24 hrs by JC-1 staining. Type of test: functional, cell-based. An outline of the steps:
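HeLa cells were exposed at 10 µM for 12 and 24 h, with an untreated 24 h control, then stained with JC-1. Monomers were excited at 514 nm (read 515–545 nm, green) and aggregates at 585 nm (read 570–600 nm, red). Depolarization was taken as a rise in the green/red intensity ratio.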

The subject of test [15] is HeLa. Description: Induction of apoptosis in human HeLa cells assessed as release of ROS at 5 to 10 uM after 12 hrs by fluorescence microscopic analysis. Type of test: functional, cell-based. The essentials: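 HeLa cells were given 5 or 10 µM for 12 h, with an untreated control handled the same way. Intracellular ROS was visualized by fluorescence microscopy using the probe 2,7-dichlorofluorescein diacetate.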

Test [16] relates to HeLa. Description: Induction of apoptosis in human HeLa cells at 10 uM after 12 to 24 hrs by acridine orange/ethidium bromide staining. In kind it is functional, cell-based. An outline of the steps: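 HeLa cells were seeded at 5×10⁴ cells/mL on coverslips and fed fresh medium with 10% FBS. They were treated at 10 µM for 12 and 24 h, with an untreated 24 h control. Coverslips were inverted onto AO/EB stain and examined by fluorescence microscopy. Scoring: green = live, green-yellow = early apoptotic, orange = late apoptotic/necrotic.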

Test [17] concerns HeLa. Description: Induction of apoptosis in human HeLa cells assessed as release of mitochondrial cytochrome c into cytosol at 5 to 10 uM after 12 hrs by fluorescence microscopic analysis. In kind it is functional, cell-based.
Test [18] has as its system HeLa. In words: Induction of apoptosis in human HeLa cells assessed as activation of caspase 3/9 by spectrophotometry analysis. In kind it is functional, cell-based. The following applies: TDE = time-dependent effect. The essentials:
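Caspase-3 and caspase-9 activities in treated HeLa cells were measured spectrophotometrically at time points from 3 to 24 h and compared with untreated controls.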

The test system of test [19] is HeLa. Description: Induction of apoptosis in human HeLa cells after 12 hrs using annexin V/propidium iodide staining by flow cytometry. In kind it is functional, cell-based. An outline of the steps:
as §2

For test [20], the system named is HeLa. Description: Induction of apoptosis in human HeLa cells assessed as necrotic cells at 10 uM after 12 hrs using annexin V/propidium iodide staining by flow cytometry (reference value: 2.1%). Type of test: functional. The essentials:
as §2

For test [21], the system named is HeLa. In words: Induction of apoptosis in human HeLa cells assessed as early apoptotic cells at 10 uM after 12 hrs using annexin V/propidium iodide staining by flow cytometry (reference value: 3.8%). Type of test: functional. An outline of the steps:
as §2

As to `CC(C)c1ccc2c(c1)CC[C@H]1[C@](C)(C(=O)N[C@H](Cc3ccccc3)C(=O)Nc3ccc(C(F)(F)F)cc3)CCC[C@]21C`, the IC50 was 36.3 µM in test [1]; 36.1 µM in test [2]; 27.4 µM in test [3]; 21.6 µM in test [4]; 28.9 µM in test [5]; 10.5 µM in test [6].

In the case of `Cc1cccc(NC(=O)[C@@H](Cc2ccccc2)NC(=O)[C@]2(C)CCC[C@]3(C)c4ccc(C(C)C)cc4CC[C@@H]23)c1`, the IC50 amounted to 29.8 µM in test [1]; 34.6 µM in [2]; 32.5 µM in [3]; 26.9 µM in test [4]; 32.4 µM in test [5]; 18.2 µM in test [6].

Turning to `CC(C)c1ccc2c(c1)CC[C@H]1[C@](C)(C(=O)O)CCC[C@]21C` [DEHYDROABIETIC ACID], the IC50 in [1] amounted to 75 µM; in test [2] it was 34.7 µM; in [3] it was 35.2 µM; in test [4], 76.8 µM; in test [5], 80.5 µM; in test [6], 29.4 µM.

For the compound `CC(C)c1ccc2c(c1)CC[C@H]1[C@](C)(C(=O)N[C@H](Cc3ccccc3)C(=O)Nc3cccc(Br)c3)CCC[C@]21C`, the IC50 in [1] was 38.8 µM; in test [2] it was 19.9 µM; in test [3] it was 44.1 µM; in [4], 22.9 µM; in test [5] it was 33.3 µM; in test [6], 25.1 µM.

Regarding `CC(C)c1ccc2c(c1)CC[C@H]1[C@](C)(C(=O)N[C@H](Cc3ccccc3)C(=O)Nc3cccc(Cl)c3)CCC[C@]21C`, the IC50 in test [1] worked out at 30.6 µM; in test [2], 23.8 µM; in [3] it was 45.9 µM; in [4], 24.7 µM; in test [5], 26.3 µM; in test [6] it was 13.1 µM.

As to `CC(C)c1ccc2c(c1)CC[C@H]1[C@](C)(C(=O)N[C@H](Cc3ccccc3)C(=O)Nc3ccccc3Cl)CCC[C@]21C`, the IC50 in test [1] came to 13.5 µM; in [2], 15.8 µM; in [3] it was 25.5 µM; in test [4] it was 25.3 µM; in [5], 15.2 µM; in test [6] it was 10.3 µM.

Turning to `COc1cccc(NC(=O)[C@@H](Cc2ccccc2)NC(=O)[C@]2(C)CCC[C@]3(C)c4ccc(C(C)C)cc4CC[C@@H]23)c1`, the half-inhibitory concentration (IC50) worked out at 30.5 µM in test [1]; 38.5 µM in test [2]; 35.8 µM in [3]; 29.5 µM in [4]; 40.4 µM in test [5]; 25.8 µM in test [6].

On to `COc1ccc(OC)c(NC(=O)[C@@H](Cc2ccccc2)NC(=O)[C@]2(C)CCC[C@]3(C)c4ccc(C(C)C)cc4CC[C@@H]23)c1`, for which the IC50 was found to be 53.8 µM in [1]; 56.3 µM in test [2]; 36.8 µM in test [3]; 38.1 µM in [4]; 27.4 µM in test [5]; 19.3 µM in [6].

On to `COc1ccc(NC(=O)[C@@H](Cc2ccccc2)NC(=O)[C@]2(C)CCC[C@]3(C)c4ccc(C(C)C)cc4CC[C@@H]23)cc1`, for which the concentration for half-maximal inhibition (IC50) is 23.8 µM in test [1]; 15.3 µM in [2]; 15.7 µM in test [3]; 12.4 µM in test [4]; 17.2 µM in [5]; 4.94 µM in [6]. Besides, the outcome in test [7], in [8], in [11], in test [14], in test [15] and in [16] was Active. Moreover, in test [17], the result was Active. The Activity is 9.4% in [9]; 12.6% in test [10]; 33.7% in test [12]; 3.2% in [13]; “tde” in test [18]; “Dose-dependent effect” in [19]. In addition, the Activity in [20] amounted to 14.5%; in test [21], 19.2%.

Consider `Cc1ccc(NC(=O)[C@@H](Cc2ccccc2)NC(=O)[C@]2(C)CCC[C@]3(C)c4ccc(C(C)C)cc4CC[C@@H]23)cc1Cl`, for which the half-inhibitory concentration (IC50) in [1] was 37.8 µM; in test [2], 41.2 µM; in test [3] it was 32.3 µM; in test [4] it was 36.9 µM; in [5] it was 26.1 µM; in test [6] it was 10.1 µM.

A word on the IC50: it is the midpoint of a concentration-inhibition curve. Low values mean higher potency, high ones lower potency.
